ChEMBL document CHEMBL1149247, “New COX-2/5-LOX inhibitors: apoptosis-inducing agents potentially useful in prostate cancer chemotherapy” (J Med Chem, 2004)
The source made the active and inactive calls. No cut-off for these calls is given here.

Legend:
LNCaP [1] = assay: Cell cycle arrest in human LNCaP cells by accumulation at subG1 phase at 10 uM after 72 hrs by FACS flow cytometry; assay type: functional
In short: (§1)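 LNCaP or PC 3 cells seeded in 6-well plates, synchronized 24 h in serum-free medium, treated 72 h with varying compound concentrations; trypsinized cells pooled with supernatants, pelleted, fixed in cold ethanol overnight at 4 °C, then 30 min in PBS with RNase and propidium iodide. FACScan flow cytometry quantified sub-G1 (sub-diploid), G1, S and G2-M fractions as percent of cells.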

PC-3 [2] = assay: Cell cycle arrest in human PC3 cells by accumulation at G1 phase at 100 uM after 72 hrs by FACS flow cytometry; assay type: functional; in short: as §1
PC-3 [3] = assay: Antiproliferative activity against androgen-independent human PC3 cells at 100 uM after 72 hrs by MTT test; assay type: functional
In short: (§2)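 Prostate carcinoma cells kept at 37 °C, 5% CO2 in RPMI 1640 with 10% fetal calf serum; seeded 1.8 × 10⁴ (PC 3) or 5.0 × 10⁴ (LNCaP) cells/well, grown 3 days, serum-starved 24 h for synchronization, then exposed 72 h to compounds in medium (<0.1% DMSO); growth read by colorimetric MTT. Mean of at least four independent determinations; single-dose lines at 100 μM.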

LNCaP [4] = assay: Cell cycle arrest in human LNCaP cells by accumulation at S phase at 100 uM after 72 hrs by FACS flow cytometry; assay type: functional; in short: as §1
LNCaP [5] = assay: Cell cycle arrest in human LNCaP cells by accumulation at G2M phase at 100 uM after 72 hrs by FACS flow cytometry; assay type: functional; in short: as §1
LNCaP [6] = assay: Cell cycle arrest in human LNCaP cells by accumulation at G1 phase at 10 uM after 72 hrs by FACS flow cytometry; assay type: functional; in short: as §1
[7] = molecular target: T1, Polyunsaturated fatty acid 5-lipoxygenase (Homo sapiens, UniProt P09917); assay: Inhibition of 5LOX in human whole blood assessed as inhibition of calcium ionophore A 23187-stimulated 5HETE production by HPLC analysis; assay type: functional, tissue-based
T1 sequence (P09917 whole entry): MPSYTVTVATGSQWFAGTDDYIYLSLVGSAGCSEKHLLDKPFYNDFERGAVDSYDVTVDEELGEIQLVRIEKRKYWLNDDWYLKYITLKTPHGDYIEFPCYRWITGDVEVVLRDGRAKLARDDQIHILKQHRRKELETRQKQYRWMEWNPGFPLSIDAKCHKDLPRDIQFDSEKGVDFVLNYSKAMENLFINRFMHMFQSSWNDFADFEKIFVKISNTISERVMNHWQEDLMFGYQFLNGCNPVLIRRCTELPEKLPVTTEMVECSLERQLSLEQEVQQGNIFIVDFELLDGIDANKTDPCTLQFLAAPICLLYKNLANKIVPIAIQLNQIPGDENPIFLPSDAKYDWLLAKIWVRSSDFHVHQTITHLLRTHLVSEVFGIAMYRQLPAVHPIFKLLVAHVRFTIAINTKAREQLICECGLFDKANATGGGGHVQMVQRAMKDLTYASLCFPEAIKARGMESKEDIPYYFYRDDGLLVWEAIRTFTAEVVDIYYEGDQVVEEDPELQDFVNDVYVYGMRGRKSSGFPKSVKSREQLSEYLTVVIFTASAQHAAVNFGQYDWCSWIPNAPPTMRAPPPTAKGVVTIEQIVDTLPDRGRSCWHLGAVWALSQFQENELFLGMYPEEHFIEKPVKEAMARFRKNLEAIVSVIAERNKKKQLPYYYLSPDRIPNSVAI
In short: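 Heparinized human whole blood, 1 mL aliquots, preincubated 15 min at 37 °C with compound or DMSO vehicle; then stimulated with 40 μM A 23187 for 15 min at 37 °C. 5-HETE extracted into ethyl acetate, then HPLC on a C18 column, methanol/water/acetic acid 80:20:0.08, pH 6.0, UV at 234 nm. IC50 from n = 2.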

PC-3 [8] = assay: Cell cycle arrest in human PC3 cells by accumulation at subG1 phase at 100 uM after 72 hrs by FACS flow cytometry; assay type: functional; in short: as §1
[9] = molecular target: Prostaglandin G/H synthase 1 (Homo sapiens, UniProt P23219); assay: Inhibition of COX1 expressed in CHO cells assessed as inhibition of arachidonic acid-stimulated PGE2 production by enzyme immunoassay; assay type: functional, cell-based
Prostaglandin G/H synthase 1, sequence (P23219 whole entry): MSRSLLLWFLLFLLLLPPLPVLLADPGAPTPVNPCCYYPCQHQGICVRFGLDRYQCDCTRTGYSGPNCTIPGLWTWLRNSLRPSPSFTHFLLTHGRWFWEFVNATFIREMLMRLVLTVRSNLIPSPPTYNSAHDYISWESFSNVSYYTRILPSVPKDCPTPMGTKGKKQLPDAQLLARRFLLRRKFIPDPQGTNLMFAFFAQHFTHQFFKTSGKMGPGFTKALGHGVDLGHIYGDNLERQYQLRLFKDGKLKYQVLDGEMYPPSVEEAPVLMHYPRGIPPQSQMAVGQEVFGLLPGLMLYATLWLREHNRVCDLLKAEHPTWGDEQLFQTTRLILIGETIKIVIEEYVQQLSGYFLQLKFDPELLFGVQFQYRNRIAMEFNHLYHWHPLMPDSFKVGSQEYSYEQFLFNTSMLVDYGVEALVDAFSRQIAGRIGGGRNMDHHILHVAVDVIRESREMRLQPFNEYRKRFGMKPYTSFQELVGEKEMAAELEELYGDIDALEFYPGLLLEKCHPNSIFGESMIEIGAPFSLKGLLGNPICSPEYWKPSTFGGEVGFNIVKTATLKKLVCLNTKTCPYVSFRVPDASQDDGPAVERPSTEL

PC-3 [10] = assay: Cell cycle arrest in human PC3 cells by accumulation at G2M phase at 100 uM after 72 hrs by FACS flow cytometry; assay type: functional; in short: as §1
LNCaP [11] = assay: Cell cycle arrest in human LNCaP cells by accumulation at G2M phase at 10 uM after 72 hrs by FACS flow cytometry; assay type: functional; in short: as §1
PC-3 [12] = assay: Cell cycle arrest in human PC3 cells by accumulation at S phase at 100 uM after 72 hrs by FACS flow cytometry; assay type: functional; in short: as §1
LNCaP [13] = assay: Cell cycle arrest in human LNCaP cells by accumulation at S phase at 10 uM after 72 hrs by FACS flow cytometry; assay type: functional; in short: as §1
LNCaP [14] = assay: Antiproliferative activity against androgen-sensitive human LNCaP cells after 72 hrs by MTT test; assay type: functional, cell-based; in short: as §2
LNCaP [15] = assay: Cell cycle arrest in human LNCaP cells by accumulation at G1 phase at 100 uM after 72 hrs by FACS flow cytometry; assay type: functional; in short: as §1
LNCaP [16] = assay: Cell cycle arrest in human LNCaP cells by accumulation at subG1 phase at 100 uM after 72 hrs by FACS flow cytometry; assay type: functional; in short: as §1
Homo sapiens = species: Homo sapiens; assay: Selectivity for COX2 over COX1
In short: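 Ratio of COX-1 to COX-2 IC50s, each taken from PGE2 production in CHO cells transfected with COX-1 or with COX-2. Cells were seeded and, 18 h later, given fresh Ham's F12 with 10% fetal calf serum with or without compound. After 10 min they were stimulated with arachidonic acid, then for 10 min with calcium ionophore A 23187. Intracellular PGE2 was read by enzyme immunoassay, n = 2.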

PC-3 [17] = assay: Cell cycle arrest in human PC3 cells by accumulation at subG1 phase at 10 uM after 72 hrs by FACS flow cytometry; assay type: functional; in short: as §1
PC-3 [18] = assay: Antiproliferative activity against androgen-independent human PC3 cells after 72 hrs by MTT test; assay type: functional, cell-based; settings: PC-3, 72 h; in short: as §2
PC-3 [19] = assay: Cell cycle arrest in human PC3 cells by accumulation at S phase at 10 uM after 72 hrs by FACS flow cytometry; assay type: functional; in short: as §1
[20] = molecular target: T2, Prostaglandin G/H synthase 2 (Homo sapiens, UniProt P35354); assay: Inhibition of COX2 expressed in CHO cells assessed as inhibition of arachidonic acid-stimulated PGE2 production by enzyme immunoassay
T2 sequence (P35354 whole entry): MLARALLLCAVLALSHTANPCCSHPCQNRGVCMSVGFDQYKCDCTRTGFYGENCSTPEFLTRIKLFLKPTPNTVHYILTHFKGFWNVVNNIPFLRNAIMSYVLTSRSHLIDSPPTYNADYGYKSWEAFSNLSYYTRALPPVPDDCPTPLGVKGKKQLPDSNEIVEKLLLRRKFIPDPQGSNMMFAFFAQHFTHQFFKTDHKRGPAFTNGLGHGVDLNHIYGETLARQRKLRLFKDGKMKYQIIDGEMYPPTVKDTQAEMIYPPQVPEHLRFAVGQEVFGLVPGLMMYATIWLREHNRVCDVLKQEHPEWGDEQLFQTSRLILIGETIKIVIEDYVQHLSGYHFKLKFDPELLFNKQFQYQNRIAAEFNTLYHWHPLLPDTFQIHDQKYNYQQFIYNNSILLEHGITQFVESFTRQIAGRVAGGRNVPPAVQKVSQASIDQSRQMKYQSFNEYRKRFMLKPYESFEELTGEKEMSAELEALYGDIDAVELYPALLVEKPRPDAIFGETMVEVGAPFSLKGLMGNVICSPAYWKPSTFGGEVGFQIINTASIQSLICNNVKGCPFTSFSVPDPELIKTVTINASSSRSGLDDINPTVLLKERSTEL

PC-3 [21] = assay: Cell cycle arrest in human PC3 cells by accumulation at G1 phase at 10 uM after 72 hrs by FACS flow cytometry; assay type: functional; in short: as §1
PC-3 [22] = assay: Cell cycle arrest in human PC3 cells by accumulation at G2M phase at 10 uM after 72 hrs by FACS flow cytometry; assay type: functional; in short: as §1
PC-3 [23] = assay: Inhibition of MMP9 secretion in androgen-independent human PC3 cells; assay type: functional, cell-based
LNCaP [24] = assay: Antiproliferative activity against androgen-sensitive human LNCaP cells at 100 uM after 72 hrs by MTT test; assay type: functional; in short: as §2
LNCaP [25] = assay: Cell cycle arrest in human LNCaP cells assessed as induction of G1 block at 100 uM by FACS flow cytometry; assay type: functional, cell-based; in short: as §1
PC-3 [26] = assay: Cell cycle arrest in human PC3 cells by accumulation at S phase at 50 uM after 72 hrs by FACS flow cytometry; assay type: functional; in short: as §1
LNCaP [27] = assay: Cell cycle arrest in human LNCaP cells by accumulation at S phase at 50 uM after 72 hrs by FACS flow cytometry; assay type: functional; in short: as §1
PC-3 [28] = assay: Cell cycle arrest in human PC3 cells by accumulation at G2M phase at 50 uM after 72 hrs by FACS flow cytometry; assay type: functional; in short: as §1
LNCaP [29] = assay: Cell cycle arrest in human LNCaP cells by accumulation at G1 phase at 50 uM after 72 hrs by FACS flow cytometry; assay type: functional; in short: as §1
LNCaP [30] = assay: Cell cycle arrest in human LNCaP cells by accumulation at subG1 phase at 50 uM after 72 hrs by FACS flow cytometry; assay type: functional; in short: as §1
PC-3 [31] = assay: Cell cycle arrest in human PC3 cells by accumulation at subG1 phase at 50 uM after 72 hrs by FACS flow cytometry; assay type: functional; in short: as §1
LNCaP [32] = assay: Cell cycle arrest in human LNCaP cells by accumulation at G2M phase at 50 uM after 72 hrs by FACS flow cytometry; assay type: functional; in short: as §1
PC-3 [33] = assay: Cell cycle arrest in human PC3 cells by accumulation at G1 phase at 50 uM after 72 hrs by FACS flow cytometry; assay type: functional; in short: as §1

SMILES	Activity (LNCaP [1])	Activity (PC-3 [3])	Activity (LNCaP [6])	IC50 [7]	IC50 [9]	Activity (LNCaP [11])	Activity (LNCaP [13])	IC50 (LNCaP [14])	IC50 (PC-3 [18])	other results
COC1(c2cc(F)cc(OCc3cc(-c4ccccc4)n(-c4ccc(S(C)(=O)=O)cc4)n3)c2)CCOCC1	3.6%	45%	70.1%	0.3 µM	26.1 µM	14.7%	11.2%	83.4 µM	–	Activity (PC-3 [2]): 67.8%; Activity (LNCaP [4]): 9.9%; Activity (LNCaP [5]): 12%; Activity (PC-3 [8]): 1.2%; Activity (PC-3 [10]): 25.9%; Activity (PC-3 [12]): 5.1%; Activity (LNCaP [15]): 74.2%; Activity (LNCaP [16]): 3.9%
COC1(c2cc(F)cc(OCc3cc(-c4ccccc4)n(-c4ccc(S(N)(=O)=O)cc4)n3)c2)CCOCC1	10.8%	–	74.2%	0.74 µM	25.7 µM	8.2%	6.9%	49.7 µM	45.9 µM	Selectivity ratio (Homo sapiens): 257; Activity (PC-3 [17]): 2.1%; Activity (PC-3 [19]): 6.6%; IC50 [20]: 0.1 µM; Activity (PC-3 [21]): 71.5%; Activity (PC-3 [22]): 19.5%; Activity (PC-3 [23]): Active
CS(=O)(=O)c1ccc(C2=C(c3ccccc3)C(=O)OC2)cc1 [ROFECOXIB]	4%	15%	69.4%	–	–	15.2%	11.4%	–	–	Activity (LNCaP [24]): 0%; Activity (LNCaP [25]): inactive
Cc1ccc(-c2cc(C(F)(F)F)nn2-c2ccc(S(N)(=O)=O)cc2)cc1 [CELECOXIB]	3.9%	–	75.7%	> 10 µM	–	11.3%	9%	50.4 µM	47 µM	Activity (PC-3 [26]): 5.8%; Activity (LNCaP [27]): 6.9%; Activity (PC-3 [28]): 23.5%; Activity (LNCaP [29]): 78%; Activity (LNCaP [30]): 4%; Activity (PC-3 [31]): 2.4%; Activity (LNCaP [32]): 11.1%; Activity (PC-3 [33]): 68.5%
